Laboratory results: ChEMBL document CHEMBL3091285, “Cytotoxic compounds from invasive giant salvinia (Salvinia molesta) against human tumor cells” (Bioorg Med Chem Lett, 2013)

Legend:
[1] = Cytotoxicity against human MRC5 cells assessed as growth inhibition by WST-8 assay; type: cell-based
[2] = Cytotoxicity against human BxPC3 cells assessed as growth inhibition by WST-8 assay; type: functional; conditions: BXPC-3
[3] = Cytotoxicity against human PANC1 cells assessed as growth inhibition by WST-8 assay; type: functional; conditions: PANC-1
[4] = test system: HL-60; experiment: Cytotoxicity against human HL60 cells assessed as growth inhibition by WST-8 assay; type: functional
[5] = test system: PC-3; experiment: Cytotoxicity against human PC3 cells assessed as growth inhibition by WST-8 assay; type: functional
[6] = test system: A549; experiment: Cytotoxicity against human A549 cells assessed as growth inhibition by WST-8 assay; type: functional
[7] = test system: BXPC-3; experiment: Antiproliferative activity against human BxPC3 cells after 12 to 48 hrs by CCK-8 assay; type: functional, cell-based
Method in brief: (§1)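 Pancreatic cancer cells (PANC-1, BxPC-3) exposed to test compound at 0 (control), 5, 10, 20, 40, 60, 80 or 100 uM, with concentration levels differing between compounds. Proliferation followed over incubation time, with viable cell number (x1,000) plotted against hours to assess dose-dependent suppression.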

[8] = test system: PANC-1; experiment: Antiproliferative activity against human PANC1 cells after 12 to 48 hrs by CCK-8 assay; type: functional, cell-based; method in brief: as §1
[9] = test system: MDA-MB-231; experiment: Cytotoxicity against human MDA-MB-231 cells assessed as growth inhibition by WST-8 assay; type: functional

CC(C)c1ccc2c3c(ccc2c1)C(C)(C)CCC3
GI50 [1]: > 100 µM
GI50 [2]: > 100 µM
GI50 [3]: > 100 µM
GI50 [4]: > 100 µM
GI50 [5]: > 100 µM
GI50 [6]: > 100 µM

CC(C)c1cc2c(cc1O)[C@@]1(C)CCCC(C)(C)[C@@H]1CC2O (some centres not stated)
GI50 [1]: 70.5 µM
GI50 [2]: 74.7 µM
GI50 [3]: 78.2 µM
GI50 [4]: 75.2 µM
GI50 [5]: 85.6 µM
GI50 [6]: 75.1 µM

CC(C)C1=C(O)C(=O)C2=C(C=C[C@H]3C(C)(C)CCC[C@]23C)C1=O
GI50 [1]: 40.2 µM
GI50 [2]: 41.7 µM
GI50 [3]: 51.3 µM
GI50 [4]: 30 µM
GI50 [5]: 46.3 µM
GI50 [6]: 48 µM

CC(C)c1cc(C=O)c([C@@]2(C)CCCC(C)(C)[C@@H]2C=O)cc1O
GI50 [6]: 93.8 µM

CC(C)c1cc2c(cc1O)[C@@]1(C)CCCC(C)(C)[C@@H]1C=C2
GI50 [1]: 59.2 µM
GI50 [2]: 37.5 µM
GI50 [3]: 46.7 µM
GI50 [4]: 66.5 µM
GI50 [5]: 58.1 µM
GI50 [6]: 53.8 µM

CC(C)c1cc2c(c(O)c1O)[C@@]1(C)CCCC(C)(C)[C@@H]1CC2=O [DEMETHYLCRYPTOJAPONOL]
GI50 [1]: 40.2 µM
GI50 [2]: 45 µM
GI50 [3]: 43.1 µM
GI50 [4]: 35.3 µM
GI50 [5]: 41 µM
GI50 [6]: 35 µM

CC(C)c1cc2c(cc1O)[C@@]1(C)CCCC(C)(C)[C@@H]1CC2 [FERRUGINOL]
GI50 [1]: 40 µM
GI50 [2]: 21.1 µM
GI50 [3]: 41.1 µM
GI50 [4]: 27.3 µM
GI50 [5]: 56.5 µM
GI50 [6]: 30.7 µM

COc1cc2c(cc1C(C)C)C(=O)C(O)=C1C(C)(C)CCC[C@@]12C
GI50 [6]: 21.2 µM

CC(C)C1=C(O)C(=O)C2=C(CC[C@H]3C(C)(C)CCC[C@]23C)C1=O [ROYLEANONE]
GI50 [1]: 45.7 µM
GI50 [2]: 51 µM
GI50 [3]: 52.6 µM
GI50 [4]: 36.3 µM
GI50 [5]: 27.1 µM
GI50 [6]: 30.1 µM

CC(C)c1cc2c(cc1O)[C@@]1(C)CCCC(C)(C)[C@@H]1CC2=O [SUGIOL]
GI50 [1]: > 100 µM
GI50 [2]: 36.1 µM
GI50 [3]: 87.9 µM
GI50 [4]: 68.6 µM
GI50 [5]: > 100 µM
GI50 [6]: 79.8 µM

CC(C)c1cc2c(cc1O)[C@@]1(C)CCCC(C)(C)C1=CC2=O
GI50 [2]: > 100 µM
GI50 [3]: > 100 µM
GI50 [4]: 92.8 µM
GI50 [5]: > 100 µM
GI50 [6]: 84.5 µM

CC(C)c1cc2ccc3c(c2cc1O)CCCC3(C)C
GI50 [1]: 55.4 µM
GI50 [2]: 36.4 µM
GI50 [3]: 37.5 µM
GI50 [4]: 50 µM
GI50 [5]: 43.6 µM
GI50 [6]: 42.2 µM

CC(C)c1cc2c(cc1O)[C@@]1(C)CCCC(C)(C)C1=C(O)C2=O
inhibition [7]: Dose-dependent effect
inhibition [8]: Dose-dependent effect
GI50 [1]: 20 µM
GI50 [2]: 25 µM
GI50 [3]: 23.1 µM
GI50 [4]: 11.5 µM
GI50 [5]: 13.2 µM
GI50 [6]: 11.1 µM

CC(C)c1cc2c(c(O)c1O)[C@@]1(C)CCCC(C)(C)C1=C(O)C2=O [14-DEOXYCOLEON U]
GI50 [1]: 24.8 µM
GI50 [9]: > 100 µM
GI50 [2]: 37.3 µM
GI50 [3]: 22.6 µM
GI50 [4]: 13.3 µM
GI50 [5]: 8.39 µM
GI50 [6]: 9.1 µM

CO[C@H]1c2cc(C(C)C)c(O)c(O)c2[C@@]23CCCC(C)(C)[C@@H]2[C@@H]1OC3=O
GI50 [6]: 86.5 µM

CC(C)c1cc2c(cc1O)[C@@]1(C)CCCC(C)(C)[C@@H]1C[C@H]2CC1=CCC(O)(C(C)C)CC1 (some centres not stated)
inhibition [7]: Dose-dependent effect
inhibition [8]: Dose-dependent effect
GI50 [1]: 58.4 µM
GI50 [9]: 75 µM
GI50 [2]: 87.3 µM
GI50 [3]: 60.4 µM
GI50 [4]: 48.1 µM
GI50 [5]: 54.2 µM
GI50 [6]: 62.9 µM

CC(C)C1=Cc2ccc3c(c2C(=O)C1=O)C(=O)CCC3(C)C
GI50 [1]: 20.4 µM
GI50 [2]: 20.5 µM
GI50 [3]: 32.1 µM
GI50 [4]: 23.3 µM
GI50 [5]: 19 µM
GI50 [6]: 24.9 µM
